# Most compounds without a hit are left out; they make up all but 0.77% or so of the library.
# Rad51 HR inh: human RAD51 strand exchange inhibitors, primary screen, biochemical, fluorescence. actives 0.085% (n = 200,000). hRad51 DNA strand exchange, fluorescence dequenching. DNA repair protein RAD51 homolog 1 (Homo sapiens), Q06609. inhibition, % at 10 µM;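 active = inhibition above 40% at the single screening dose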;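 also: 0% = DMSO control wells and 100% = blanks with heterologous ssDNA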
#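 System: hRad51 filaments on single-stranded DNA; reagent: Fluorescein- and BHQ1-tagged 47-mer duplex; compound dosing: one concentration, 10 µM final; timing: filaments 15 min 37 °C, then compound 30 min; measured by: fluorescein emission 520 nm, excitation 485 nm; benchmarks: per-plate controls and blanks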
# PERK inhibitor: block of dimerizer-induced PERK translation repression, primary screen, PERK inhibitor project, CHO PERK-DD cells, SEAP luminescence, HTS; inhibition, % at 5.6 µM; Eukaryotic translation initiation factor 2-alpha kinase 3 (Homo sapiens), Q9NZJ5; CHO PERK-DD fusion, SEAP luminescence translation reporter; actives 0.17% (n = 220,000); AID 1416, 2008;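 active = inhibition above the mean inhibition of all tested compounds plus 3 SD, set separately per screening campaign, cut at about 2.9% in these data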;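 also: PERK kinase domain activated by AP20187 dimerizer at 100 nM; 0% = DMSO with dimerizer and 100% = rapamycin at 8.4 µM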
# Efa HMGR inh: inhibitors of E. faecalis class II HMGR, primary screen, biochemical, Enterococcus faecalis; HMG-CoA reductase (Enterococcus faecalis, mvaE); purified E. faecalis HMGR, NADPH absorbance 340 nm kinetic; inhibition, % at 10 µM; actives 0.41% (n = 190,000); AID 1066, 2008;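 active = inhibition above a set limit, the median over all tested compounds plus 3 SD, cut at about 9.5% in these data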;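 also: enzyme runs in reverse so mevalonate oxidation gives rising NADPH absorbance; 0% = complete reaction with DMSO and 100% = background rate lacking mevalonate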
# ABCG2 inh: ABCG2 efflux pump inhibitors, primary screen, multiplex with ABCB1, IgMXP3 cells, flow cytometry. JC-1 efflux. inhibition, % at 6.6 µM. actives 0.1% (n = 190,000). AID 1325, 2008;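 active = inhibition above 80%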;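 also: 0% = DMSO and 100% = nicardipine control wells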
#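 Incubation: cells with compound and JC-1, 10 min at 25 °C, rotating, no wash / Test system: IgMXP3 (ABCG2) plus far-red-tagged CCRF-Adr (ABCB1) cells / Compound dosing: one concentration, 6.6 µM final / Also added: JC-1 fluorescent substrate / Evaluation: efflux inhibition in percent versus controls / Detection: flow cytometry, 530 nm JC-1 signal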
# ABCB1 inh: ABCB1 efflux pump inhibitors, primary screen, cell-based, multiplex, flow cytometry, ABCG2 counter-screen | CCRF-Adr cells, JC-1 efflux | actives 0.067% (n = 190,000) | AID 1326, 2008 | inhibition, % at 6.6 µM; in the data active = inhibition above about 40%;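 also: 0% = vehicle and 100% = reference inhibitor; higher value means more JC-1 retained so stronger ABCB1 efflux block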
# Furin inh: human furin inhibitors, primary screen, biochemical, fluorescence intensity | purified furin, fluorogenic substrate cleavage | inhibition, % at 20 µM or 30 µM | actives 0.061% (n = 220,000) | AID 463115, 2010; in the data active = inhibition above about 25%
# Active calls of the source: *; x = no result given.
SMILES,Rad51 HR inh,PERK inhibitor,Efa HMGR inh,ABCG2 inh,ABCB1 inh,Furin inh
O=C(Cn1cncn1)NCCCc1ccccc1,0.0,0.5,-2.8,0.2,-0.3,-8.0
O=C(COc1ccc(Cl)cc1Cl)NC(=O)N1CCCCC1,5.3,-0.6,-0.4,0.1,0.0,31.8*
Cn1cc([N+](=O)[O-])c(C(=O)NCc2ccccc2)n1,-3.2,1.5,x,x,x,-12.6
COC(=O)c1ccccc1NC(=O)C(C)c1ccc([N+](=O)[O-])cc1 (stereo not given),41.6*,0.2,-8.5,28.7,3.7,-16.1
COc1ccc(C(=O)Nc2cc(C(C)=O)c(C)oc2=O)cc1,-7.4,-0.3,1.4,3.1,-0.1,-13.0
Cc1ccc(N2CCCn3c2cc(C)c(C#N)c3=O)cc1C,0.1,0.1,9.8*,0.0,1.1,-10.6
O=C(CCCCl)NC(=S)Nc1ccc(N2CCOCC2)cc1,9.6,1.3,x,x,x,-14.5
CC1(C)CC(=O)C(C=Nc2ccc(Cl)cn2)=C(O)C1,-6.9,1.4,1.7,1.6,-0.2,53.1*
Cc1cc(C(=O)N/N=C/c2cccnc2)cs1,14.1,1.1,0.2,11.2,0.0,-15.4
O=C(CN1C(=O)COc2ccc(S(=O)(=O)N3CCOCC3)cc21)NCc1ccccn1,-28.7,3.5*,x,x,x,-1.2
COc1cccc(/C=C/C(=O)OCC(=O)NCCC2=CCCCC2)c1,22.4,1.6,-5.9,18.4,1.4,-18.3
Cn1nnnc1SCCNCc1cccnc1,2.1,3.2*,3.1,0.0,-0.5,-21.6
CCOC(=O)N1CCC(NC(=O)c2ccc(CS(=O)(=O)c3ccccc3C)o2)CC1,-1.6,0.8,-6.6,-0.4,-0.3,-13.1
O=CN1CC(=O)N(c2ccccc2)c2c([nH]c3ccccc23)C1,-3.9,1.4,-4.0,4.0,4.4,-13.6
N#Cc1ccccc1Sc1ccccc1C(=O)N1CCOCC1,6.7,-0.5,3.3,0.3,0.1,-20.3
O=C(Nc1nccs1)c1cn(-c2ccccc2)nc1-c1ccncc1,10.3,0.5,-1.9,18.0,1.8,-24.1
COC(=O)[C@@]1(Cc2ccc(F)cc2)[C@H]2c3cc(C(=O)N(C)C)n(Cc4ccccn4)c3C[C@H]2CN1C(=O)c1ccccc1,-5.0,-0.2,-14.1,3.2,5.5,-3.7
CN1CCN(C(=O)NCC23CC4CC(CC(C4)C2)C3)CC1,-10.3,-1.0,0.1,0.8,0.8,-3.3
NC(=O)c1cnn(C2CCS(=O)(=O)C2)c1 (stereo not given),17.6,1.5,-0.2,-1.9,-0.5,-18.9
Cc1noc(NS(=O)(=O)c2ccc(N3Cc4ccccc4C3=O)cc2)c1C,-0.2,3.1*,-3.7,2.0,0.5,-18.0
COC(=O)c1ccc(C(=O)OC)c(NC(=O)CSCC(=O)O)c1,8.5,3.1*,x,x,x,-1.5
CCCCCCCCCCCCCCCC(=O)OC[C@H](COP(=O)([O-])OCC[N+](C)(C)C)OC(=O)CCCCCCCCCCCCCCC,-4.6,3.0*,-9.8,-0.1,-0.1,6.8
COC(=O)C(CC(=O)O)NCc1ccco1 (stereo not given),9.3,1.3,x,x,x,-5.6
COc1ccc2nc(NC(=O)CSc3nnc(C)n3N)sc2c1,9.0,4.7*,x,x,x,-6.1
CCOc1ccccc1N1CCN(C(=O)CC(C)(C)C)CC1,-5.3,-0.7,11.2*,3.5,0.8,-19.4
SMILES,Rad51 HR inh,PERK inhibitor,Efa HMGR inh,ABCG2 inh,ABCB1 inh,Furin inh
CC1(C)CC(=O)C2=C(C1)OC(N)=C(C#N)C21CCN(Cc2ccccc2)CC1,-43.4,0.8,-6.2,0.1,-0.1,-13.8
CCc1cccc(C)c1NC(=O)CO/N=C(\N)CC(=O)NC1CCCCC1,-15.0,0.7,10.8*,1.8,0.8,-39.5
CCOC(=O)CCC(NC(=O)CC(=O)NC(CCC(=O)OCC)C(=O)OCC)C(=O)OCC (stereo not given),0.8,1.5,10.3*,0.8,0.4,-24.4
O=C(O)CCC(=O)Nc1ccc(Oc2ncnc3cc(Cl)ccc23)nc1,13.2,1.9,x,x,x,-17.7
COc1cccc2c1C(CO)N1C(C#N)C3CC(C(=O)O)C(C1C2)N3C (stereo not given),-4.8,3.7*,x,x,x,-29.7
COc1ccc(C2C(C(C)=O)=C(Nc3ccccc3)CC(C)(O)C2C(C)=O)cc1OC (stereo not given),5.8,0.0,13.6*,0.3,0.3,-16.6
COCCOC(=O)C(CC(=O)O)NCc1ccco1 (stereo not given),20.2,4.0*,x,x,x,-15.6
O=C(NCc1ccc(F)cc1)C(=O)NCC1OCCN1S(=O)(=O)c1cccs1 (stereo not given),-5.7,-0.2,5.0,4.8,0.4,-13.5
Nc1ccccc1Oc1ncc(C(F)(F)F)cc1Cl,-4.0,2.9*,-7.5,-0.3,-0.1,-25.1
CN(C)S(=O)(=O)c1cccc(-c2nnc(SCC(=O)NCCCCCC(=O)O)n2-c2ccc(F)cc2)c1,4.0,1.2,-9.4,10.3,0.8,-15.7
CCn1nnc(NC(=O)c2cccc(-c3cc4ccccc4oc3=O)c2)n1,50.9*,-0.4,-4.3,8.8,0.7,-19.5
Cc1cccc(C)c1OCC(=O)N(Cc1ccc(N(C)C)cc1)C1CCS(=O)(=O)C1 (stereo not given),2.9,-1.6,x,x,x,-15.2
COCCOC(=O)c1c(NC(=O)CN2CCOCC2)sc(C(N)=O)c1C,-4.6,0.1,16.9*,4.5,0.4,-16.8
CCOC(=O)c1sc(NC(=O)CSc2nccc(C)n2)nc1C,5.4,0.4,19.1*,0.8,0.1,-29.9
CCOC(=O)c1sc(NC(=O)C2C3C=CC(C3)C2C(=O)O)nc1C (stereo not given),2.2,3.4*,0.7,0.6,0.3,-4.4
COC(=O)CSc1ncc(C#N)c(N)n1,-3.7,0.8,63.1*,14.5,1.1,-14.4
Cc1nn(-c2ccccc2)c(Cl)c1/C=N/NC(=O)c1ccc(NS(=O)(=O)c2cccs2)cc1,-5.4,0.3,9.6*,2.1,-0.4,-32.6
CC(C)Sc1nc(C(F)(F)F)cc(=O)n1-c1ccccc1,3.3,3.0*,3.4,2.2,0.6,-16.7
COCCn1c(N)c(Sc2ccccc2[N+](=O)[O-])c(=O)[nH]c1=O,16.9,1.1,x,x,x,-18.8
CC(=O)OC(C(=O)NCCN1CCOCC1)c1c(F)cccc1F (stereo not given),x,1.1,-0.2,5.2,0.8,-20.8
CCCCCCCCCCCCOC(=O)C[N+](C)(C)C,4.7,3.2*,x,x,x,-26.8

# High-throughput results deposited in PubChem BioAssay by several laboratories.
